The source made the active and inactive calls. The rule behind the calls is not given here.
Experiments:
PC-3 = test: Induction of cell death in human PC3 cells at 0.1 to 25 uM; format: cell-based; conditions: pc-3, 25 µM
[1] = Mutagenicity in Salmonella typhimurium TA98 assessed as induction of >= 2 fold increase in revertant colonies at 1.5 to 1000 ug/well in presence of S9 fraction by Ames test; format: toxicity, subcellular; conditions: salmonella enterica subsp. enterica serovar typhimurium
Method in brief: (§1)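 Ames test with S. typhimurium TA98 and TA1537, with and without S9 mix. A positive call required a ≥ 2-fold (TA98) or ≥ 3-fold (TA1537) rise in mean revertant colonies over the concurrent negative/solvent control.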

Mus musculus [2] = test: Antitumor immunity against mouse SM1 cells implanted in flank of immunocompetent C57BL/6 mouse assessed as increase in infiltration of NKT cells at 25 mg/kg, ip administered 1 week post-implantation by flow cytometry; format: functional, organism-based
[3] = target: T1, Protein deacetylase HDAC6 (Mus musculus) (UniProt Q9Z2V5); test: Inhibition of HDAC6 in mouse SM1 cells assessed as reduction in IL-6 stimulated PDL1 overexpression at 5 uM pretreated for 1 hr followed by IL-6 stimulation for overnight by western blot analysis; format: cell-based
T1 sequence (whole entry): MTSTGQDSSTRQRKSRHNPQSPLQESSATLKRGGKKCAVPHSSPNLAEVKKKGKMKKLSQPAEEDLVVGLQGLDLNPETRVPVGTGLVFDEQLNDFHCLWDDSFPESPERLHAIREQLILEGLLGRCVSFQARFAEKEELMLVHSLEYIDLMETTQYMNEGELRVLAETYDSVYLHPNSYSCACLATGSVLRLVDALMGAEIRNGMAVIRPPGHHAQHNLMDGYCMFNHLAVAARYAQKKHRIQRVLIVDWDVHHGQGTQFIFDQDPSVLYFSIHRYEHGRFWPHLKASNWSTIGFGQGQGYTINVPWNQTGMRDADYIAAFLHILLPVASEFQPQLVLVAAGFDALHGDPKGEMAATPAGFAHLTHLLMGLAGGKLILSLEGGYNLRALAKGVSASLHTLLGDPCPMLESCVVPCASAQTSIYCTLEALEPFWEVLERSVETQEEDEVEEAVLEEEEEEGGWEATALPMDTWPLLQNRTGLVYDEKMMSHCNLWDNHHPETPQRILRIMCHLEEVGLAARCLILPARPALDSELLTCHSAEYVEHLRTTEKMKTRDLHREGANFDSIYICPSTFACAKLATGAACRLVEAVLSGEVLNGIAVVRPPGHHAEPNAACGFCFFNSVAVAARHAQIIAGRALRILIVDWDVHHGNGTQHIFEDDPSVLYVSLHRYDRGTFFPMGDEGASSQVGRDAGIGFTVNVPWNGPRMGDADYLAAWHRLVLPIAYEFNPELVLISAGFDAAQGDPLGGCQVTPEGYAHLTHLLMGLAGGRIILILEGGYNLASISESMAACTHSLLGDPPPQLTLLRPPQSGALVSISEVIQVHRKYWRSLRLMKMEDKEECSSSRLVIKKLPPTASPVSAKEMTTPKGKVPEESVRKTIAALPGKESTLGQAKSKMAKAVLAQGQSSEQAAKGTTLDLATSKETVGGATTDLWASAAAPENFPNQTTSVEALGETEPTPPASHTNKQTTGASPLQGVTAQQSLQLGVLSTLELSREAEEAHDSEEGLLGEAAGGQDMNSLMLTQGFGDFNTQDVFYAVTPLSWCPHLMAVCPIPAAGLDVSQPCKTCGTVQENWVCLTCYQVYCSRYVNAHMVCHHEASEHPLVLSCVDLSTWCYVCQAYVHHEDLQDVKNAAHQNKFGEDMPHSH
Method in brief: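 SM1 cells pretreated with 5 µM compound, then IL-6 overnight. Lysed in RIPA buffer with protease and phosphatase inhibitors, sonicated, protein quantified by BCA. Immunoblot for PD-L1 and STAT3 Y705 phosphorylation.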

[4] = Induction of cell death in mouse SM1 cells at 0.1 to 25 uM; format: cell-based
[5] = Induction of apoptosis in mouse SM1 cells at 0.1 to 25 uM by caspase3/7 reagent based luminescence assay; format: cell-based
Method in brief: (§2)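 SM1 cells treated with HDAC inhibitors, with pan-HDACi and assay controls on every plate. ApoTox-Glo triplex readout: viability fluorescence 400Ex/505Em, cytotoxicity fluorescence 485Ex/520Em, then caspase 3/7 reagent read by luminescence for apoptosis.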

[6] = Half life in mouse hepatocytes; format: ADME, cell-based, Hepatocyte
Method in brief: (§3)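 Half-life in minutes measured in mouse and human hepatocytes.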

[7] = Mutagenicity in Salmonella typhimurium TA98 assessed as induction of >= 2 fold increase in revertant colonies at 1.5 to 1000 ug/well in absence of S9 fraction by Ames test; format: toxicity; conditions: salmonella enterica subsp. enterica serovar typhimurium; method in brief: as §1
5637 = test: Induction of cell death in human 5637 cells at 0.1 to 25 uM; format: cell-based; conditions: human, 5637, 25 µM
[8] = Half life in human hepatocytes; format: ADME, cell-based, Hepatocyte; method in brief: as §3
[9] = target: Histone deacetylase (Mus musculus) (UniProt Q8VH37+Q9Z2V6+Q9Z2V5+O09106+Q8C2B3+P70288+O88895+Q91WA3+Q99N13+Q6NZM9+Q6P3E7); test: Inhibition of HDAC in mouse SM1 cells at 0.1 to 25 uM measured after 1 hr by HDAC-Glo 1/2 luminescent assay; format: cell-based
Method in brief: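 Cells plated at 10,000 per well overnight, then after 24 h treated with compound for 1 h at 37 °C, 5% CO2. HDAC-Glo I/II developer mixed with substrate and added to wells; luminescence read every 2 min for 1 h 15 min.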

[10] = Half life in mouse liver microsomes in presence of NADPH; format: ADME, Microsome
Method in brief: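 Liver microsomal stability in mouse and human microsomes with NADPH; half-life in minutes.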

T-24 = test: Induction of cell death in human T24 cells at 0.1 to 25 uM; format: cell-based; conditions: t-24, 25 µM
[11] = target: T1, Protein deacetylase HDAC6 (Mus musculus); test: Inhibition of HDAC6 in mouse SM1 cells assessed as effect on acetylated histone H3 level at 5 uM after 24 hrs by Western blot analysis; format: cell-based
Mus musculus [12] = test: Antitumor immunity against mouse SM1 cells implanted in flank of immunocompetent C57BL/6 mouse assessed as increase in ratio of M1/M2 macrophages at 25 mg/kg, ip administered 1 week post-implantation by flow cytometry; format: functional, organism-based
Mus musculus [13] = test: Antitumor immunity against mouse SM1 cells implanted in flank of immunocompetent C57BL/6 mouse assessed as increase in antitumor M1 macrophages at 25 mg/kg, ip administered 1 week post-implantation by flow cytometry; format: functional, organism-based
[14] = target: T1, Protein deacetylase HDAC6 (Mus musculus); test: Inhibition of HDAC6 in mouse SM1 cells assessed as reduction in IL-6 stimulated CD274 gene expression at 5 uM pretreated for 1 hr followed by IL-6 stimulation for overnight by qRT-PCR analysis; format: cell-based
Method in brief: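 SM1 cells serum-starved overnight, pretreated 1 h with 5 µM compound, then given recombinant murine IL-6 at 30 ng/mL overnight. Total RNA extracted with Trizol; PD-L1 mRNA measured by qRT-PCR, normalized to GAPDH by the Pfaffl method, in arbitrary units.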

[15] = target: Voltage-gated inwardly rectifying potassium channel KCNH2 (Homo sapiens, UniProt Q12809); test: Inhibition of human ERG expressed in HEK293 cells by manual-patch clamp assay; format: cell-based
Voltage-gated inwardly rectifying potassium channel KCNH2, sequence (Q12809 whole entry): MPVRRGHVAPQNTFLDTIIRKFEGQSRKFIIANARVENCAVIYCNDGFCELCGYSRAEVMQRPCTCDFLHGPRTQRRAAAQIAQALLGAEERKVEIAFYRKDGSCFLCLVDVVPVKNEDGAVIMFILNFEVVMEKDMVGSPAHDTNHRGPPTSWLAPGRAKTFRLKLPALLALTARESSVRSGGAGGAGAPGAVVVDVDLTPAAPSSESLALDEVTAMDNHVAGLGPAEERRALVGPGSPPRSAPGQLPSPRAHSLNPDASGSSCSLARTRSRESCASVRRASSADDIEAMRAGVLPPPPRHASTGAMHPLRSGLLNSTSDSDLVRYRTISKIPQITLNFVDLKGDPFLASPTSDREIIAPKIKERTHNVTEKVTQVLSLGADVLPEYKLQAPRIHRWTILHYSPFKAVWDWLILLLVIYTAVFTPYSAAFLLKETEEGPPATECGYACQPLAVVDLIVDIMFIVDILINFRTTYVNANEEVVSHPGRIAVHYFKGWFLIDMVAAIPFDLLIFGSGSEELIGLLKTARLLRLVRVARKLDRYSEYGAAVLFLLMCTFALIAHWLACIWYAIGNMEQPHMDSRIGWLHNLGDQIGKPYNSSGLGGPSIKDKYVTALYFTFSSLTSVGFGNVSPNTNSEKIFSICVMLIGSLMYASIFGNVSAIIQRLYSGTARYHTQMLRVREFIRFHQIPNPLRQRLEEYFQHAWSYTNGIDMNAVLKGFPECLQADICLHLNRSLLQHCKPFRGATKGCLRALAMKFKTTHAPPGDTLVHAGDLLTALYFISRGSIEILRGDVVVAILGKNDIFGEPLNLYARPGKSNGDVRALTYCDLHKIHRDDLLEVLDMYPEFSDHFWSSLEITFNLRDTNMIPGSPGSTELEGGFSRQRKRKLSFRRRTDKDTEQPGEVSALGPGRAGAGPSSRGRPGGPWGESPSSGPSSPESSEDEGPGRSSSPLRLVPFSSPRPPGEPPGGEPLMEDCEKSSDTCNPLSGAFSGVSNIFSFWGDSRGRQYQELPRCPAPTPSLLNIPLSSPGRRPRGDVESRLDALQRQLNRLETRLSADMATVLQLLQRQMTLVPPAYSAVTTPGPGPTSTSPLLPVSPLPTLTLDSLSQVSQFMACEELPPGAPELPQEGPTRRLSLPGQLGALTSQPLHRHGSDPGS

[16] = Effect on cell viability in mouse SM1 cells up to 10 uM by ApoTox-Glo triplex assay; format: cell-based; method in brief: as §2

inhibition [3]: Active
half-life [6]: 22 min
half-life [8]: 108 min
inhibition [9]: Active
half-life [10]: 37 min
inhibition [11]: inactive
inhibition [14]: Active
SMILES: O=C(NCCc1cc(C(=O)NO)no1)c1ccc(Cl)c(Cl)c1
Activity (PC-3): Non-Toxic
Activity [1]: Non-Toxic
Activity (Mus musculus [2]): Active
Activity [4]: Non-Toxic
Activity [5]: Non-Toxic
Activity [7]: Non-Toxic
Activity 5637: Non-Toxic
Activity (T-24): Non-Toxic
Activity (Mus musculus [12]): Active
Activity (Mus musculus [13]): Active
IC50 [15]: > 30 µM
Activity [16]: Non-Toxic
